Measured values of several laboratories.
Lines come from different studies, so protocols differ.
Cell line: NCI-H1299
Effect on: cell growth or viability

| Structure (SMILES) | method | concentration | time | quantity | value |
| --- | --- | --- | --- | --- | --- |
| C/C(=N\O)c1ccc(-c2cccc(C#N)c2)c(Cl)c1O | MTT | 30 µM | 48 h | viability | 82% |
| C=C(c1ccc(C(=O)O)cc1)c1cc2c(cc1C)C(C)(C)CCC2(C)C | MTT | – | 72 h | EC50 | 44 µM |
| Cc1cc2c(cc1N1C(=O)c3cccc4c(CCCO)ccc(c34)C1=O)n(C)c(=O)n2C (racemic) | resazurin | – | – | GI50 | > 10 µM |
| COc1ccccc1OCCN1CCOC(COc2cccc3[nH]c4ccccc4c23)C1 (centres unmarked) | CCK-8 | – | 72 h | IC50 | > 100 µM |
| CN1C[C@H](C(=O)N[C@]2(C)O[C@@]3(O)[C@@H]4CCCN4C(=O)[C@H](Cc4ccccc4)N3C2=O)C[C@@H]2c3cccc4[nH]cc(c34)C[C@H]21 | MTT | – | 72 h | EC50 | 70 µM |
| COc1ccc(-c2ccc(/C(C)=N/O)c(O)c2Cl)cc1C | MTT | 30 µM | 48 h | viability | 76% |
| Cc1c(-c2cccc(C(F)(F)F)c2)sc2[nH]c(=O)n([C@H](C)c3cccc4ccccc34)c(=O)c12 | – | 10 µM | – | inhibition | > 80% |
| CCCc1ccc(OCC(O)CNC/C=C/c2ccccc2OC)cc1 (centres unmarked) | CCK-8 | – | 72 h | IC50 | 11.4 µM |
| COc1cccc(-c2ccc(/C(C)=N/O)c(O)c2Cl)c1 | MTT | 30 µM | 48 h | viability | 90% |
| COc1ccccc1C#CCNCC(O)COc1cccc2[nH]c3ccccc3c12 (centres unmarked) | CCK-8 | – | 72 h | IC50 | > 100 µM |
| COc1cc2c(Nc3ccc(NC(=O)c4ccccc4)cc3)ncnc2cc1OCCCN1CCOCC1 | MTS | – | 72 h | IC50 | 0.7 µM |
